Test results taken from ChEMBL document CHEMBL1124951, “N-phenyl-2-pyridinecarbothioamides as gastric mucosal protectants” (J Med Chem, 1990).
Activity calls are given as the source filed them. No cut-off for these calls is given here.

Tests used:
Rattus norvegicus [1] = assay: Percent inhibition against ethanol-induced gastric lesions in male albino rat was determined at a dose of 10 mg/Kg; type: functional; conditions: Stomach
Outline: (§1)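 Charles River male albino rats (190-219 g), food withheld 18-24 h with water available. Drug or vehicle given orally 1 h before ethanol (1 mL per rat po). Rats killed by CO2 asphyxiation 1 h after ethanol. Lesions scored single blind by size (mm2) and number per size category. Percent inhibition taken against the vehicle group mean; ED50 with 95% confidence limits obtained by regression of dose-response data.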

Rattus norvegicus [2] = assay: Percent inhibition against ethanol-induced gastric lesions in male albino rat was determined at a dose of 100 mg/Kg (po); type: functional; conditions: Stomach; outline: as §1
Rattus norvegicus [3] = assay: Compound was evaluated for antisecretory action in the pylorus-ligated rat model (PLR) at 100 mg/kg (po); No significant activity at 100 mg/kg; type: functional, organism-based
Outline: (§2)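 Drug or vehicle given orally. After 1 h, rats anesthetized with methohexital (30 mg/kg ip) and the pylorus ligated through a midline incision. Killed by CO2 4 h after surgery. Gastric volume measured and acid titrated to pH 7.0 with 0.1 N NaOH. Total acid output (microequivalents per 4 h) = volume × acid concentration.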

Rattus norvegicus [4] = assay: Compound was evaluated for activity in stress-induced ulcer rat (po); type: functional
Outline: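 Rats dosed po with drug or vehicle 30 min before immobilization in restrainers at 4-5 °C for 3 h, then euthanized. Gastric ulcers graded by size and number, with percent inhibition taken against the control mean.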

Rattus norvegicus [5] = species on record: Rattus norvegicus; assay: Effective dose against ethanol-induced gastric lesions in male albino rat when given perorally was determined; 0.2-4.7; type: functional; conditions: Stomach, po; outline: as §1
[6] = Compound was evaluated for lethal activity through acute lethality model when given perorally; type: ADME, organism-based; conditions: rat, in vivo, po
Rattus norvegicus [7] = assay: Percent inhibition against ethanol-induced gastric lesions in male albino rat was determined at a dose of 50 mg/Kg (po); type: functional; conditions: Stomach; outline: as §1
Rattus norvegicus [8] = assay: Percent inhibition against ethanol-induced gastric lesions in male albino rat was determined at a dose of 25 mg/Kg; type: functional; conditions: Stomach; outline: as §1
Rattus norvegicus [9] = species on record: Rattus norvegicus; assay: Effective dose against ethanol-induced gastric lesions in male albino rat when given perorally was determined; 3.0-10; type: functional; conditions: Stomach, po; outline: as §1
Rattus norvegicus [10] = assay: Percent inhibition against ethanol-induced gastric lesions in male albino rat was determined at a dose of 5 mg/Kg (po); type: functional; conditions: Stomach; outline: as §1
Rattus norvegicus [11] = assay: Percent inhibition against ethanol-induced gastric lesions in male albino rat was determined at a dose of 5 mg/Kg; type: functional; conditions: Stomach; outline: as §1
Rattus norvegicus [12] = species on record: Rattus norvegicus; assay: Effective dose against ethanol-induced gastric lesions in male albino rat when given perorally was determined; 2.4-11; type: functional; conditions: Stomach, po; outline: as §1
Rattus norvegicus [13] = assay: Compound was evaluated for antisecretory action in the pylorus-ligated rat model (PLR) at 100 mg/kg;NS=No significant activity at 100 mg/kg; type: functional, organism-based; outline: as §2
Rattus norvegicus [14] = species on record: Rattus norvegicus; assay: Compound was evaluated for activity against ethanol-induced gastric lesions; type: functional; conditions: Stomach; outline: as §1
Rattus norvegicus [15] = species on record: Rattus norvegicus; assay: Compound was evaluated for activity in acute lethality model; NL=Not lethal; type: ADME, organism-based; conditions: in vivo
Rattus norvegicus [16] = species on record: Rattus norvegicus; assay: Effective dose against ethanol-induced gastric lesions in male albino rat when given perorally was determined; 1.2-5.9; type: functional; conditions: Stomach, po; outline: as §1
Rattus norvegicus [17] = assay: Compound was evaluated for activity against ethanol-induced gastric lesions mg/kg;NS=No significant activity at 25 mg/kg; type: functional, organism-based; design: dose 25 mg/kg; conditions: Stomach; outline: as §1
Rattus norvegicus [18] = species on record: Rattus norvegicus; assay: Compound was evaluated for activity in stress-induced ulcers; type: functional
Outline: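 Rats dosed po with drug or vehicle 30 min before immobilization in restrainers at 4-5 °C for 3 h, then euthanized. Gastric ulcers graded by size and number, with percent inhibition taken against the control mean. ED50 with 95% confidence limits obtained by regression of dose-response data.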

Rattus norvegicus [19] = species on record: Rattus norvegicus; assay: Compound was evaluated for activity in acute lethality model; type: ADME, organism-based; conditions: in vivo
Rattus norvegicus [20] = species on record: Rattus norvegicus; assay: Compound was evaluated for antisecretory action in the pylorus-ligated rat model (PLR); type: functional; outline: as §2
Rattus norvegicus [21] = species on record: Rattus norvegicus; assay: Effective dose against ethanol-induced gastric lesions in male albino rat when given perorally was determined; 0.5-1.5; type: functional; conditions: Stomach, po; outline: as §1

SMILES: CCN(C(=S)c1ccccn1)c1cc(F)cc(F)c1
- inhibition in vivo at 10 mg/kg (Rattus norvegicus [1]): 13%

SMILES: Fc1ccccc1/N=C(\S)c1ccccn1
- inhibition in vivo at 100 mg/kg (Rattus norvegicus [2]): 69%

SMILES: S=C(Nc1ccccc1)c1ccccn1
- ED50 (Rattus norvegicus [3]): inactive
- ED50 (Rattus norvegicus [4]): 10 mg/kg
- ED50 (Rattus norvegicus [5]): 1.1 mg/kg
- LD50 [6]: > 1000 mg/kg

SMILES: S=C(c1ccccn1)N1CCOCC1
- inhibition in vivo at 50 mg/kg (Rattus norvegicus [7]): 44%

SMILES: O=C(Nc1cccc(F)c1)c1ccccn1
- inhibition in vivo at 10 mg/kg (Rattus norvegicus [1]): 24%

SMILES: Fc1cc(F)cc(NC(=S)c2ccncc2)c1
- inhibition in vivo at 25 mg/kg (Rattus norvegicus [8]): 85%

SMILES: Cc1ccc(NC(=S)c2ccccn2)cc1F
- ED50 (Rattus norvegicus [9]): 5.4 mg/kg

SMILES: N#Cc1cc(NC(=S)c2ccccn2)ccc1F
- inhibition in vivo at 10 mg/kg (Rattus norvegicus [1]): 29%

SMILES: COc1ccc(NC(=S)c2ccccn2)cc1OC
- inhibition in vivo at 5 mg/kg (Rattus norvegicus [10]): 0%

SMILES: CCOC(=O)c1cc(NC(=S)c2ccccn2)ccc1F
- inhibition in vivo at 10 mg/kg (Rattus norvegicus [1]): 10%

SMILES: COc1ccc(NC(=S)c2ccccn2)cc1Cl
- inhibition in vivo at 25 mg/kg (Rattus norvegicus [8]): 44%

SMILES: S=C(c1ccccn1)N1CCN(c2ccccc2)CC1
- inhibition in vivo at 50 mg/kg (Rattus norvegicus [7]): -6%

SMILES: FC(F)(F)COc1cccc(NC(=S)c2ccccn2)c1
- inhibition in vivo at 10 mg/kg (Rattus norvegicus [1]): 7%

SMILES: CSc1ccc(NC(=S)c2ccccn2)cc1
- inhibition in vivo at 5 mg/kg (Rattus norvegicus [10]): 31%

SMILES: S=C(NCc1ccc2c(c1)OCO2)c1ccccn1
- inhibition in vivo at 50 mg/kg (Rattus norvegicus [7]): 11%

SMILES: O=C(O)c1cc(NC(=S)c2ccccn2)ccc1F
- inhibition in vivo at 10 mg/kg (Rattus norvegicus [1]): 42%

SMILES: N#CN/C(=N\c1ccccc1)c1ccccn1
- inhibition in vivo at 5 mg/kg (Rattus norvegicus [11]): 37%

SMILES: S=C(Nc1cc(Cl)cc(Cl)c1)c1ccccn1
- inhibition in vivo at 25 mg/kg (Rattus norvegicus [8]): 89%

SMILES: CN(C(=S)c1ccccn1)c1cc(F)cc(F)c1
- inhibition in vivo at 25 mg/kg (Rattus norvegicus [8]): 40%

SMILES: S=C(Nc1ccccn1)c1cnccn1
- ED50 (Rattus norvegicus [12]): 5.2 mg/kg

SMILES: S=C(Nc1ccc(OCc2ccccc2)cc1)c1ccccn1
- inhibition in vivo at 5 mg/kg (Rattus norvegicus [10]): 47%

SMILES: O=S(=O)(OC[C@H]1O[C@@H](O[C@]2(COS(=O)(=O)[O][Al]([OH])[OH])O[C@H](OS(=O)(=O)[O][Al]([OH])[OH])[C@@H](OS(=O)(=O)[O][Al]([OH])[OH])[C@@H]2OS(=O)(=O)[O][Al]([OH])[OH])[C@H](OS(=O)(=O)[O][Al]([OH])[OH])[C@@H](OS(=O)(=O)[O][Al]([OH])[OH])[C@@H]1OS(=O)(=O)[O][Al]([OH])[OH])[O][Al]([OH])[OH].[OH][Al]([OH])[OH].[OH][Al]([OH])[OH].[OH][Al]([OH])[OH].[OH][Al]([OH])[OH].[OH][Al]([OH])[OH].[OH][Al]([OH])[OH].[OH][Al]([OH])[OH].[OH][Al]([OH])[OH]
- ED50 (Rattus norvegicus [13]): inactive
- ED50 (Rattus norvegicus [14]): 60 mg/kg
- LD50 (Rattus norvegicus [15]): Not lethal

SMILES: S=C(Nc1ccccn1)c1ccccn1
- ED50 (Rattus norvegicus [16]): 2.6 mg/kg

SMILES: S=C(Nc1cccc(CN2CCOCC2)c1)c1ccccn1
- inhibition in vivo at 10 mg/kg (Rattus norvegicus [1]): 64%

SMILES: CN1CCN(Cc2cccc(NC(=S)c3ccccn3)c2)CC1
- inhibition in vivo at 10 mg/kg (Rattus norvegicus [1]): 10%

SMILES: Fc1cc(F)cc(NC(=S)c2cccnc2)c1
- inhibition in vivo at 25 mg/kg (Rattus norvegicus [8]): 55%

SMILES: CNC(=C[N+](=O)[O-])NCCSCc1ccc(CN(C)C)o1 [RANITIDINE]
- ED50 (Rattus norvegicus [17]): inactive
- ED50 (Rattus norvegicus [18]): 3.6 mg/kg
- LD50 (Rattus norvegicus [19]): Not Active
- ED50 (Rattus norvegicus [20]): 2.4 mg/kg

SMILES: O=C(Nc1cc(F)cc(F)c1)c1ccccn1
- inhibition in vivo at 25 mg/kg (Rattus norvegicus [8]): 11%

SMILES: S=C(Nc1cccc(CN2CCSCC2)c1)c1ccccn1
- inhibition in vivo at 10 mg/kg (Rattus norvegicus [1]): 32%

SMILES: Fc1ccc(NC(=S)c2ccccn2)cc1Cl
- inhibition in vivo at 25 mg/kg (Rattus norvegicus [8]): 56%

SMILES: C[S+]([O-])c1ccc(NC(=S)c2ccccn2)cc1 (centres undefined)
- inhibition in vivo at 5 mg/kg (Rattus norvegicus [11]): 54%

SMILES: CN(C(=S)c1ccccn1)c1cccc(F)c1
- inhibition in vivo at 10 mg/kg (Rattus norvegicus [1]): 31%

SMILES: S=C(c1ccccn1)N1CCCc2ccccc21
- inhibition in vivo at 10 mg/kg (Rattus norvegicus [1]): 17%

SMILES: Fc1ccc(NC(=S)c2ccccn2)cc1Cn1ccnc1
- ED50 (Rattus norvegicus [21]): 0.9 mg/kg

SMILES: FC(F)(F)Oc1ccc(NC(=S)c2ccccn2)cc1
- inhibition in vivo at 5 mg/kg (Rattus norvegicus [11]): 35%

SMILES: Cc1ccc(NC(=S)c2ccccn2)cc1Cl
- inhibition in vivo at 25 mg/kg (Rattus norvegicus [8]): 22%
